Peptide text beside a SMILES is read from it.
Legend:
[1] = test system: HCT-116; assay: Cytotoxicity against multidrug-resistant human HCT116 cells at 1 uM by thymidine incorporation assay; format: functional
In short: (§1)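 HCT-116 cells were grown in IMDM and HCT-15 in RPMI 1640, each with L-glutamine, 10% FBS and penicillin-streptomycin, at 3000 cells/well. Compound was applied at 1 µM in 1% DMSO for 72 h total, with 3H-thymidine added for the final 16 h. Percent growth inhibition versus DMSO controls was scintillation-counted, averaging three wells in each of three assays.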

[2] = test system: HCT-15; assay: Cytotoxicity against multidrug-resistant human HCT15 cells at 1 uM by thymidine incorporation assay; format: functional; in short: as §1

| Structure (SMILES) | inhibition at 1 µM [1] [%] | inhibition at 1 µM [2] [%] |
| --- | --- | --- |
| CC(C)C[C@@H]1NC(=O)[C@H](Cc2ccccc2)NC(=O)[C@@H](Cc2ccccc2)NC(=O)[C@H](C(C)C)NC(=O)[C@H](CC(C)C)NC1=O | 35 | 14 |
| CC(C)C[C@@H]1NC(=O)[C@H](C)NC(=O)[C@H](CC(C)C)NC(=O)[C@H](CC(C)C)NC(=O)[C@H](Cc2ccccc2)NC1=O (HELM PEPTIDE1{A.L.F.L.L}$PEPTIDE1,PEPTIDE1,1:R1-5:R2$$$V2.0) | 23 | 40 |
| CC(C)C[C@@H]1NC(=O)[C@H](Cc2ccccc2)NC(=O)[C@H](CC(C)C)NC(=O)[C@H](C(C)C)NC(=O)[C@H](CCCCN)NC1=O (HELM PEPTIDE1{F.L.K.V.L}$PEPTIDE1,PEPTIDE1,1:R1-5:R2$$$V2.0) | 23 | 15 |
| CC(C)C[C@@H]1NC(=O)[C@H](Cc2ccccc2)NC(=O)[C@@H](Cc2ccccc2)N(C)C(=O)[C@H](C(C)C)NC(=O)[C@H](CCCCN)NC1=O (HELM PEPTIDE1{F.L.K.V.[CN([C@H](Cc1ccccc1)C(=O)[*:2])[*:1]]}$PEPTIDE1,PEPTIDE1,1:R1-5:R2$$$V2.0) | 30 | 26 |
| CC(C)C[C@@H]1NC(=O)[C@H](Cc2ccccc2)NC(=O)[C@H](CC(C)C)NC(=O)[C@@H](C(C)C)NC(=O)[C@H](CCCCN)NC1=O (HELM PEPTIDE1{F.L.K.[dV].L}$PEPTIDE1,PEPTIDE1,1:R1-5:R2$$$V2.0) | 11 | 18 |
| CC(C)C[C@@H]1NC(=O)[C@H](Cc2ccccc2)NC(=O)[C@@H](CO)NC(=O)[C@H](C(C)C)NC(=O)[C@H](CC(C)C)NC1=O (HELM PEPTIDE1{F.L.L.V.[dS]}$PEPTIDE1,PEPTIDE1,1:R1-5:R2$$$V2.0) | 37 | 3 |
| CC(C)C[C@@H]1NC(=O)[C@H](Cc2ccccc2)NC(=O)[C@H](CC(C)C)NC(=O)[C@@H](C(C)C)N(C)C(=O)[C@H](CC(C)C)NC1=O (HELM PEPTIDE1{F.L.L.[CC(C)[C@H](C(=O)[*:2])N(C)[*:1]].L}$PEPTIDE1,PEPTIDE1,1:R1-5:R2$$$V2.0) | 19 | 21 |
| CC(C)C[C@@H]1NC(=O)[C@H](Cc2ccccc2)NC(=O)[C@@H](CC(C)C)N(C)C(=O)[C@@H](C(C)C)N(C)C(=O)[C@H](CC(C)C)NC1=O (HELM PEPTIDE1{F.L.L.[CC(C)[C@H](C(=O)[*:2])N(C)[*:1]].[CC(C)C[C@H](C(=O)[*:2])N(C)[*:1]]}$PEPTIDE1,PEPTIDE1,1:R1-5:R2$$$V2.0) | 30 | 7 |
| CC[C@H]1NC(=O)[C@H](CC(C)C)NC(=O)[C@H](CC(C)C)NC(=O)[C@H](Cc2ccccc2)NC(=O)[C@H](CC(C)C)NC1=O (HELM PEPTIDE1{F.L.L.[CC[C@@H](N[*:1])C(=O)[*:2]].L}$PEPTIDE1,PEPTIDE1,1:R1-5:R2$$$V2.0) | 17 | 20 |
| CC(C)C[C@@H]1NC(=O)[C@H](Cc2ccccc2)NC(=O)[C@H](CC(C)C)NC(=O)[C@@H](Cc2ccccc2)NC(=O)[C@H](CC(C)C)NC1=O (HELM PEPTIDE1{F.L.L.[dF].L}$PEPTIDE1,PEPTIDE1,1:R1-5:R2$$$V2.0) | 11 | 11 |
| CC(C)C[C@@H]1NC(=O)[C@H](Cc2ccccc2)NC(=O)[C@H](CC(C)C)NC(=O)[C@@H](CO)NC(=O)[C@H](CC(C)C)NC1=O (HELM PEPTIDE1{F.L.L.[dS].L}$PEPTIDE1,PEPTIDE1,1:R1-5:R2$$$V2.0) | 0 | 11 |
| CC(C)C[C@@H]1NC(=O)[C@H](Cc2ccccc2)NC(=O)[C@@H](CC(C)C)NC(=O)[C@@H](C(C)C)NC(=O)[C@H](CC(C)C)NC1=O (HELM PEPTIDE1{F.L.L.[dV].[dL]}$PEPTIDE1,PEPTIDE1,1:R1-5:R2$$$V2.0) | 34 | 17 |
| CC(C)C[C@@H]1NC(=O)[C@H](Cc2ccccc2)NC(=O)[C@H](CC(C)C)NC(=O)[C@H](C(C)C)N(C)C(=O)[C@H](CC(C)C)NC1=O (HELM PEPTIDE1{F.L.L.[meV].L}$PEPTIDE1,PEPTIDE1,1:R1-5:R2$$$V2.0) | 6 | 23 |
| CC(C)C[C@@H]1NC(=O)[C@H](Cc2ccccc2)NC(=O)[C@H](CC(C)C)N(C)C(=O)[C@H](C(C)C)N(C)C(=O)[C@H](CC(C)C)NC1=O (HELM PEPTIDE1{F.L.L.[meV].[meL]}$PEPTIDE1,PEPTIDE1,1:R1-5:R2$$$V2.0) | 10 | 0 |
| CC(C)C[C@@H]1NC(=O)[C@H](Cc2ccccc2)NC(=O)[C@H](CC(C)C)NC(=O)[C@H](C(C)C)NC(=O)[C@@H](CC(C)C)NC1=O (HELM PEPTIDE1{F.L.[dL].V.L}$PEPTIDE1,PEPTIDE1,1:R1-5:R2$$$V2.0) | 0 | 15 |
| CC(C)C[C@@H]1NC(=O)[C@H](C(C)C)NC(=O)[C@H](CC(C)C)N(C)C(=O)[C@H](CC(C)C)NC(=O)[C@H](Cc2ccccc2)NC1=O (HELM PEPTIDE1{F.L.[meL].V.L}$PEPTIDE1,PEPTIDE1,1:R1-5:R2$$$V2.0) | 30 | 57 |
| CC(C)[C@@H]1NC(=O)[C@H](Cc2ccccc2)NC(=O)[C@@H](CO)NC(=O)[C@H](C(C)C)NC(=O)[C@H](C(C)C)NC1=O (HELM PEPTIDE1{F.V.V.V.[dS]}$PEPTIDE1,PEPTIDE1,1:R1-5:R2$$$V2.0) | 0 | 18 |
| CC[C@H]1NC(=O)[C@H](C(C)C)NC(=O)[C@H](C(C)C)NC(=O)[C@H](Cc2ccccc2)NC(=O)[C@H](C(C)C)NC1=O (HELM PEPTIDE1{F.V.V.[CC[C@@H](N[*:1])C(=O)[*:2]].V}$PEPTIDE1,PEPTIDE1,1:R1-5:R2$$$V2.0) | 16 | 2 |
| CC(C)[C@@H]1NC(=O)[C@H](Cc2ccccc2)NC(=O)[C@H](C(C)C)NC(=O)[C@@H](CO)NC(=O)[C@H](C(C)C)NC1=O (HELM PEPTIDE1{F.V.V.[dS].V}$PEPTIDE1,PEPTIDE1,1:R1-5:R2$$$V2.0) | 18 | 13 |
| CC(C)[C@@H]1NC(=O)[C@H](Cc2ccccc2)NC(=O)[C@H](C(C)C)NC(=O)[C@@H](C(C)C)NC(=O)[C@H](C(C)C)NC1=O (HELM PEPTIDE1{F.V.V.[dV].V}$PEPTIDE1,PEPTIDE1,1:R1-5:R2$$$V2.0) | 19 | 1 |
| CC(C)C[C@@H]1NC(=O)CN(C)C(=O)[C@H](Cc2ccccc2)NC(=O)[C@H](C(C)C)NC(=O)[C@@H](C(C)C)NC1=O (HELM PEPTIDE1{F.[Sar].L.[dV].V}$PEPTIDE1,PEPTIDE1,1:R1-5:R2$$$V2.0) | 20 | 18 |
| CC(C)C[C@@H]1NC(=O)[C@H](C(C)C)NC(=O)[C@H](CC(C)C)NC(=O)[C@@H](CC(C)C)NC(=O)[C@H](Cc2ccccc2)NC1=O (HELM PEPTIDE1{F.[dL].L.V.L}$PEPTIDE1,PEPTIDE1,1:R1-5:R2$$$V2.0) | 45 | 10 |
| CC(C)C[C@@H]1NC(=O)[C@@H](C(C)C)N(C)C(=O)[C@H](CC(C)C)NC(=O)[C@@H](CC(C)C)NC(=O)[C@H](Cc2ccccc2)NC1=O (HELM PEPTIDE1{F.[dL].L.[CC(C)[C@H](C(=O)[*:2])N(C)[*:1]].L}$PEPTIDE1,PEPTIDE1,1:R1-5:R2$$$V2.0) | 38 | 14 |
